Experimental data from ChEMBL document CHEMBL3102798, “Stapled Vasoactive Intestinal Peptide (VIP) Derivatives Improve VPAC2 Agonism and Glucose-Dependent Insulin Secretion” (ACS Med Chem Lett, 2013).
pEC50: −log10 of the molar value. Activity calls are given as the source filed them. The rule behind the calls is not given here. Bridge positions count the residues as written; N and C are the ends. Peptide text beside a SMILES is read from it.

Columns and labels:
[1] = Stability of the compound in phosphate buffer assessed as compound remaining at pH 7.4 after 15 mins by LC-MS-MS analysis in presence of trypsin; assay type: ADME; settings: phosphate buffer with trypsin, read-out: Stability
[2] = Half life in human at 3.3 pmol/kg/min, iv administered as infusion; assay type: ADME, organism-based; settings: in vivo
[3] = Apparent passive permeability across apical to basolateral side in human Caco2 cells at 10 uM after 30 to 60 mins by LC/MS analysis; assay type: ADME, cell-based; settings: Caco-2
Pancreatic islet [4] = experiment: Induction of 8 mM glucose-induced insulin secretion in Han Wistar rat pancreatic islets at 10 to 100 nM after 2 hrs by HTRF assay; assay type: functional
In short: (§1)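 Isolated rat pancreatic islets were incubated with peptide in 8 mM glucose, and insulin secretion was measured. Data are mean ±SE (n > 3), and significance was tested against vehicle-treated samples.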

[5] = target: T1, Vasoactive intestinal polypeptide receptor 2 (Homo sapiens, UniProt P41587); experiment: Agonist activity at human VPAC2 expressed in CHO Flp-in cells assessed as accumulation of cAMP after 30 mins by TR-FRET assay; assay type: functional, cell-based
T1 sequence (P41587 whole entry): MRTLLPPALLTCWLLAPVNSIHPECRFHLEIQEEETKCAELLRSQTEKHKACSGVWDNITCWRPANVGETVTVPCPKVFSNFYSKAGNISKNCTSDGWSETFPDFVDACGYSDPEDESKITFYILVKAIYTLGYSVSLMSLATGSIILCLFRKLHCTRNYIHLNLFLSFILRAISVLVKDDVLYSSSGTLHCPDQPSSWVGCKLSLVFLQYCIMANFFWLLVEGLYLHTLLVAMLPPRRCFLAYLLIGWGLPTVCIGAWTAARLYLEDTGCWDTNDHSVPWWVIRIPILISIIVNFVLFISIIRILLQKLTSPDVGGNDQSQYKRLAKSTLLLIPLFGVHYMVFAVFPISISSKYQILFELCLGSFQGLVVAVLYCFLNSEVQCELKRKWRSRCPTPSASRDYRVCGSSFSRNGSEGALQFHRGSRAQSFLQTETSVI

Pancreatic islet [6] = experiment: Induction of 8 mM glucose-induced insulin secretion in Han Wistar rat pancreatic islets at 100 nM after 2 hrs by HTRF assay; assay type: functional; in short: as §1
Pancreatic islet [7] = experiment: Induction of 8 mM glucose-induced insulin secretion in Han Wistar rat pancreatic islets after 2 hrs by HTRF assay; assay type: functional
In short: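 Isolated rat pancreatic islets were incubated with 8 mM glucose plus peptide over a range of concentrations, and secreted insulin was measured. Data are mean (±SE), n > 3, and were compared with vehicle-treated samples (p < 0.05, 0.01, 0.001).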

Pancreatic islet [8] = experiment: Induction of 8 mM glucose-induced insulin secretion in Han Wistar rat pancreatic islets at 1 to 100 nM after 2 hrs by HTRF assay; assay type: functional; in short: as §1

Row | remaining at 0.25 h [1] | Papp A→B at 10 µM [3] | pEC50 [5] | Compound | further results
1 | 1.5% | < 0.1 ×10⁻⁶ cm/s | 10.31 | CC[C@H](C)[C@H](NC(=O)[C@H](CO)NC(=O)[C@H](CC(N)=O)NC(=O)[C@H](CC(C)C)NC(=O)[C@H](Cc1ccc(O)cc1)NC(=O)[C@H](CCCCN)NC(=O)[C@H](CCCCN)NC(=O)[C@@H](NC(=O)[C@H](C)NC(=O)[C@]1(C)CCCC/C=C\CCCC[C@](C)(NC(=O)[C@H](CCCNC(=N)N)NC(=O)[C@@H](NC(=O)[C@H](Cc2ccc(O)cc2)NC(=O)[C@H](CC(N)=O)NC(=O)[C@H](CC(=O)O)NC(=O)[C@@H](NC(=O)[C@H](Cc2ccccc2)NC(=O)[C@@H](NC(=O)[C@H](C)NC(=O)[C@H](CC(=O)O)NC(=O)[C@H](CO)NC(=O)[C@@H](N)Cc2cnc[nH]2)C(C)C)[C@@H](C)O)[C@@H](C)O)C(=O)N[C@@H](CCCNC(=N)N)C(=O)N[C@@H](CCCCN)C(=O)N[C@@H](CCC(N)=O)C(=O)N1)C(C)C)C(=O)N[C@@H](CC(C)C)C(=O)N[C@@H](CC(N)=O)C(=O)NCC(=O)N[C@@H](CCCCN)C(=O)O | Activity (Pancreatic islet [4]): Active
2 | – | – | – | C=CCCC[C@](C)(NC(=O)[C@H](CCC(N)=O)NC(=O)[C@H](CCCCN)NC(=O)[C@H](CCCNC(=N)N)NC(=O)[C@](C)(CCCC=C)NC(=O)[C@H](CCCNC(=N)N)NC(=O)[C@@H](NC(=O)[C@H](Cc1ccc(O)cc1)NC(=O)[C@H](CC(N)=O)NC(=O)[C@H](CC(=O)O)NC(=O)[C@@H](NC(=O)[C@H](Cc1ccccc1)NC(=O)[C@@H](NC(=O)[C@H](C)NC(=O)[C@H](CC(=O)O)NC(=O)[C@H](CO)NC(=O)[C@@H](N)Cc1cnc[nH]1)C(C)C)[C@@H](C)O)[C@@H](C)O)C(=O)N[C@@H](C)C(=O)N[C@H](C(=O)N[C@@H](CCCCN)C(=O)N[C@@H](CCCCN)C(=O)N[C@@H](Cc1ccc(O)cc1)C(=O)N[C@@H](CC(C)C)C(=O)N[C@@H](CC(N)=O)C(=O)N[C@@H](CO)C(=O)N[C@H](C(=O)N[C@@H](CC(C)C)C(=O)N[C@@H](CC(N)=O)C(=O)NCC(=O)N[C@@H](CCCCN)C(=O)O)[C@@H](C)CC)C(C)C | Activity (Pancreatic islet [6]): Active
3 | – | – | – | CC[C@H](C)[C@H](NC(=O)[C@H](CO)NC(=O)[C@H](CC(N)=O)NC(=O)[C@H](CC(C)C)NC(=O)[C@H](Cc1ccc(O)cc1)NC(=O)[C@H](CCCCN)NC(=O)[C@H](CCCCN)NC(=O)[C@@H](NC(=O)[C@H](C)NC(=O)[C@H](CCSC)NC(=O)[C@H](CCC(N)=O)NC(=O)[C@H](CCCCN)NC(=O)[C@H](CCCNC(=N)N)NC(=O)[C@H](CC(C)C)NC(=O)[C@H](CCCNC(=N)N)NC(=O)[C@@H](NC(=O)[C@H](Cc1ccc(O)cc1)NC(=O)[C@H](CC(N)=O)NC(=O)[C@H](CC(=O)O)NC(=O)[C@@H](NC(=O)[C@H](Cc1ccccc1)NC(=O)[C@@H](NC(=O)[C@H](C)NC(=O)[C@H](CC(=O)O)NC(=O)[C@H](CO)NC(=O)[C@@H](N)Cc1cnc[nH]1)C(C)C)[C@@H](C)O)[C@@H](C)O)C(C)C)C(=O)N[C@@H](CC(C)C)C(=O)N[C@@H](CC(N)=O)C(=O)O | Activity (Pancreatic islet [7]): Dose-dependent effect
4 | – | – | – | CC[C@H](C)[C@H](NC(=O)[C@H](Cc1ccccc1)NC(=O)[C@H](CCC(=O)O)NC(=O)[C@H](CCCCN)NC(=O)[C@H](C)NC(=O)[C@H](C)NC(=O)[C@H](CCC(N)=O)NC(=O)CNC(=O)[C@H](CCC(=O)O)NC(=O)[C@H](CC(C)C)NC(=O)[C@H](Cc1ccc(O)cc1)NC(=O)[C@H](CO)NC(=O)[C@H](CO)NC(=O)[C@@H](NC(=O)[C@H](CC(=O)O)NC(=O)[C@H](CO)NC(=O)[C@@H](NC(=O)[C@H](Cc1ccccc1)NC(=O)[C@@H](NC(=O)CNC(=O)[C@H](CCC(=O)O)NC(=O)[C@H](C)NC(=O)[C@@H](N)Cc1c[nH]cn1)[C@@H](C)O)[C@@H](C)O)C(C)C)C(=O)N[C@@H](C)C(=O)N[C@@H](Cc1c[nH]c2ccccc12)C(=O)N[C@@H](CC(C)C)C(=O)N[C@H](C(=O)N[C@@H](CCCCN)C(=O)NCC(=O)N[C@@H](CCCN=C(N)N)C(=O)NCC(=O)O)C(C)C | Activity (Pancreatic islet [7]): Dose-dependent effect
5 | 0.4% | < 0.1 ×10⁻⁶ cm/s | 10.00 | CC[C@H](C)[C@H](NC(=O)[C@H](CO)NC(=O)[C@H](CC(N)=O)NC(=O)[C@H](CC(C)C)NC(=O)[C@H](Cc1ccc(O)cc1)NC(=O)[C@@H]1CCCCNC(=O)CC[C@H](NC(=O)[C@H](CCC(N)=O)NC(=O)[C@H](CCCCN)NC(=O)[C@H](CCCNC(=N)N)NC(=O)[C@H](CC(C)C)NC(=O)[C@H](CCCNC(=N)N)NC(=O)[C@@H](NC(=O)[C@H](Cc2ccc(O)cc2)NC(=O)[C@H](CC(N)=O)NC(=O)[C@H](CC(=O)O)NC(=O)[C@@H](NC(=O)[C@H](Cc2ccccc2)NC(=O)[C@@H](NC(=O)[C@H](C)NC(=O)[C@H](CC(=O)O)NC(=O)[C@H](CO)NC(=O)[C@@H](N)Cc2cnc[nH]2)C(C)C)[C@@H](C)O)[C@@H](C)O)C(=O)N[C@@H](C)C(=O)N[C@@H](C(C)C)C(=O)N[C@@H](CCCCN)C(=O)N1)C(=O)N[C@@H](CC(C)C)C(=O)N[C@@H](CC(N)=O)C(=O)NCC(=O)N[C@@H](CCCCN)C(=O)O (H-HSDAVFTDNYTRLRKQEAVKKYLNSILNGK-OH; lactam 17-21) | Activity (Pancreatic islet [4]): Active
6 | 0.9% | < 0.1 ×10⁻⁶ cm/s | 9.42 | H-HSDAVFTDNYTRLRKQEAVKKYLNSILNGK-OH | Activity (Pancreatic islet [6]): Active
7 | – | – | – | H-HSDAVFTDNYTRLRKQIAVKKYLNSILNGK-OH | Activity (Pancreatic islet [8]): Active

Row | Compound | remaining at 0.25 h [1] | Papp A→B at 10 µM [3] | pEC50 [5] | further results
8 | CC[C@H](C)[C@H](NC(=O)[C@H](CO)NC(=O)[C@H](CC(N)=O)NC(=O)[C@H](CC(C)C)NC(=O)[C@H](Cc1ccc(O)cc1)NC(=O)[C@H](CCCCN)NC(=O)[C@H](CCCCN)NC(=O)[C@@H](NC(=O)[C@H](C)NC(=O)[C@H](CCSC)NC(=O)[C@H](CCC(N)=O)NC(=O)[C@H](CCCCN)NC(=O)[C@H](CCCN=C(N)N)NC(=O)[C@H](CC(C)C)NC(=O)[C@H](CCCN=C(N)N)NC(=O)[C@@H](NC(=O)[C@H](Cc1ccc(O)cc1)NC(=O)[C@H](CC(N)=O)NC(=O)[C@H](CC(=O)O)NC(=O)[C@@H](NC(=O)[C@H](Cc1ccccc1)NC(=O)[C@@H](NC(=O)[C@H](C)NC(=O)[C@H](CC(=O)O)NC(=O)[C@H](CO)NC(=O)[C@@H](N)Cc1c[nH]cn1)C(C)C)[C@@H](C)O)[C@@H](C)O)C(C)C)C(=O)N[C@@H](CC(C)C)C(=O)N[C@@H](CC(N)=O)C(N)=O | 0.5% | < 0.1 ×10⁻⁶ cm/s | – | half-life [2]: < 1 min
